For 13 compounds, inhibition in vivo, LD50 and UI results are on record in ChEMBL document CHEMBL1152856, “Design, synthesis and molecular modeling study of acylated 1,2,4-triazole-3-acetates with potential anti-inflammatory activity” (Eur J Med Chem, 2009).

SMILES strings stand for the structures.

Data set [1] deals with Rattus norvegicus. Kind of data set: Antiinflammatory activity in albino rat assessed as inhibition of carrageenan-induced paw edema at 5 mg/kg, po administered 30 mins before carrageenan challenge measured after 1 hr. The class given is functional. The gist of the method:
(§1)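 Rats dosed orally with compound suspended in 0.5% carboxymethyl cellulose; controls got CMC vehicle. 30 min later, 0.1 mL freshly prepared 1% carrageenan in normal saline injected subplantar into right hind paw. Paw thickness measured at 60, 120 and 180 min after dosing. Result given as % inhibition of edema ± S.E.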
(In general: Carrageenan injected into the paw causes an acute inflammation.)

Data set [2] deals with Rattus norvegicus. Kind of data set: Antiinflammatory activity in albino rat assessed as inhibition of carrageenan-induced paw edema at 5 mg/kg, po administered 30 mins before carrageenan challenge measured after 2 hrs. The format is functional. The essentials:
as §1

In data set [3] the test system is Rattus norvegicus. Kind of data set: Antiinflammatory activity in albino rat assessed as inhibition of carrageenan-induced paw edema at 5 mg/kg, po administered 30 mins before carrageenan challenge measured after 3 hrs. The class given is functional. The essentials:
as §1

The nature of data set [4]: Toxicity in ip dosed albino mouse assessed as mortality after 24 hrs. The class given is organism-based. The conditions noted are these: in vivo. The essentials: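 Adult male albino mice (25-30 g), groups of five, given graded doses intraperitoneally. Mortality per group recorded 24 h after injection. LD50 calculated by a graphical method.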
Data set [5] concerns Rattus norvegicus. Kind of data set: Gastrointestinal toxicity in albino rat assessed as ulcer index at 10 mg/kg, po after 6 hrs. The format is organism-based. Set-up: dose 10 mg/kg, route oral. As to conditions: in vivo. The essentials: (§2)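 Oral dosing by stomach tube with suspensions in 0.5% w/v aqueous carboxymethyl cellulose (10, 50, 100 mg/kg); controls got equal volume of vehicle. Rats killed at 6 h, stomachs opened along greater curvature, washed, mucosa examined by stereomicroscope. Ulcer = lesion ≥0.5 mm; five patches = 1 mm. Ulcer index = summed lesion lengths divided by animal number; groups of 6.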

Data set [6] concerns Rattus norvegicus. As to the kind of experiment: Gastrointestinal toxicity in albino rat assessed as ulcer index at 50 mg/kg, po after 6 hrs. The class given is organism-based. Also on record: dose 50 mg/kg, route oral. As to conditions: in vivo. The gist of the method:
as §2

For data set [7], the system named is Rattus norvegicus. Kind of data set: Gastrointestinal toxicity in albino rat assessed as ulcer index at 100 mg/kg, po after 6 hrs. The class given is organism-based. Set-up: dose 100 mg/kg, route oral. As to conditions: in vivo. The gist of the method: as §2

As usually defined, the inhibition in vivo is the share of the control response that was lost under treatment. Take `CCOC(=O)Cc1nc(N)n(C(=O)c2ccccc2)n1`: the inhibition in vivo at 5 mg/kg in data set [1] turned out to be 31.6%; in data set [2], 38.5%; in data set [3] it was 57.5%.
For `Nc1nc(CC(=O)O)n[nH]1` the same measures were 22.3%, 29.5% and 48.1%.
One may read the LD50 as the dose at which mortality reaches 50%. For `CCOC(=O)Cc1nc(N)n(C(=O)c2ccc(Br)cc2)n1`, the inhibition in vivo at 5 mg/kg amounted to 34.8% in data set [1], 43% in data set [2] and 64.1% in data set [3]. In data set [4], the LD50 at 24 h amounted to 120 mg/kg.
Take `CCOC(=O)Cc1nc(N)n(C(=O)c2ccc(OC)cc2)n1`: the figures for the inhibition in vivo at 5 mg/kg in data set [1], in data set [2] and in data set [3] were 32.8%, 41.5% and 60%, respectively.
In the case of `CCOC(=O)Cc1nc(N)n(C(=O)c2ccc([N+](=O)[O-])cc2)n1`, the inhibition in vivo at 5 mg/kg in data set [1] is 36.1%; in data set [2], 46.3%; in data set [3], 68.2%. In data set [4], the LD50 at 24 h was determined as 90 mg/kg.
`CCOC(=O)Cc1nc(N)n(C(=O)c2ccc(Cl)cc2)n1`: the inhibition in vivo at 5 mg/kg in data set [1] stood at 34.2%; in data set [2] it was 42.3%; in data set [3], 62.8%. Moreover, the LD50 at 24 h in data set [4] amounted to 130 mg/kg. Also, the UI is recorded as 0 in data set [5], 0.5 in data set [6] and 0.75 in data set [7].
As to `CCOC(=O)Cc1n[nH]c(NC(=O)c2ccc([N+](=O)[O-])cc2)n1`, the inhibition in vivo at 5 mg/kg in data set [1] amounted to 32.6%; in data set [2] it was 42.1%; in data set [3], 59.8%.
The like results for `CCOC(=O)Cc1n[nH]c(NC(=O)c2ccc(OC)cc2)n1` were, in that order, 30.2%, 38.2% and 56%.
For `CCOC(=O)Cc1n[nH]c(N)n1`, the inhibition in vivo at 5 mg/kg amounted to 25% in data set [1], 33.6% in data set [2] and 51.8% in data set [3].
For `CCOC(=O)Cc1n[nH]c(NC(=O)c2ccc(Br)cc2)n1` the same measures were 31.3%, 40.4% and 58.8%.
Regarding `CCOC(=O)Cc1n[nH]c(NC(=O)c2ccccc2)n1`, the inhibition in vivo at 5 mg/kg in data set [1] worked out at 26.8%; in data set [2], 36.2%; in data set [3], 55.3%.
Regarding `CCOC(=O)Cc1n[nH]c(NC(=O)c2ccc(Cl)cc2)n1`, the inhibition in vivo at 5 mg/kg in data set [1] came to 31.1%; in data set [2], 39.1%; in data set [3], 58.5%. The results for the UI in data set [5], in data set [6] and in data set [7] were 0, 0 and 0.75, respectively.
As to `COc1ccc2c(c1)c(CC(=O)O)c(C)n2C(=O)c1ccc(Cl)cc1` [INDOMETHACIN], the figures for the inhibition in vivo at 5 mg/kg in data set [1], in data set [2] and in data set [3] were 31.5%, 40.1% and 60.8%, respectively. Further, the LD50 at 24 h in data set [4] was found to be 50 mg/kg. The figures for the UI in data set [5], in data set [6] and in data set [7] were 2.5, 1.9 and 2.1, respectively.
